A selection: hits, their analogues and other compounds. The true share with any hit is near 4.9%.
NF-kB neuron act = activators of NF-kB expression in neurons, primary screen, cell-based, HTS; AID 1239, 2008; 190,000 compounds, 1.6% hits; fold change at 12.5 µM; human neuronal cells, NF-kB reporter expression; active compounds read high; in the data active means fold change above about 3.3
STAT1 act = STAT1 signaling activators, primary screen, cell-based, HTS, luciferase reporter. NIH 3T3 STAT1-luciferase reporter, IFN-gamma, luminescence; 100% = IFN-gamma alone, no compound. activation (% of control), % at 5.5 µM. 200,000 compounds, 2.6% hits;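 active means activation above the screen-wide mean activation plus 3 SD, cut at about 130% in these data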
STAT1 inh = STAT1 signaling inhibitors, primary screen, cell-based, HTS, luciferase reporter; NIH 3T3 STAT1-luciferase reporter, IFN-gamma, luminescence; 200,000 compounds, 0.35% hits; inhibition, % at 5.5 µM;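 active means inhibition above a set limit, the mean inhibition across all tested compounds plus 3 SD, cut at about 34% in these data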
STAT3 act = IL-6 driven STAT3 reporter potentiators, primary screen, U3A cells, luciferase, luminescence, MLSCN library | IL-6 STAT3-luciferase reporter; 100% = signal with IL-6 EC80 alone | activation (% of control), % at 5.6 µM | 190,000 compounds, 0.91% hits | AID 871, 2007;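 active means activation above the screen-wide mean of compound activation plus 3 SD, cut at about 130% in these data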
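Detection: reporter luminescence signal / Assay system: STAT1-lacking human U3A cells, STAT3 luciferase reporter / Incubation: compound pre-incubation 1 h before IL-6, then 6 h stimulation at 37 °C / Control set: IL-6-only high control / Read-out: % activation relative to IL-6 control / Probe or stimulus: Interleukin-6, 33 ng/mL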
STAT3 inh = IL-6 driven STAT3 reporter inhibitors, primary screen, U3A cells, luciferase, luminescence, MLSCN library; IL-6 STAT3-luciferase reporter; host cell line lacks STAT1; inhibition, % at 5.5 µM; 190,000 compounds, 0.89% hits;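 active means inhibition above the mean inhibition across all screened compounds plus 3 SD, cut at about 44% in these data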
APP 5'UTR act = activators of APP 5'UTR luciferase reporter, primary screen, SH-SY5Y cells; SH-SY5Y APP 5'UTR luciferase reporter, luminescence; zero percent = DMSO vehicle wells; 190,000 compounds, 1% hits; activation, % at 2 µM;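 active means activation above a set limit, based on mean plus 3 SD of controls, cut at about 140% in these data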
Large screens that a line does not name were inactive.

O=[N+]([O-])c1ccc(C2Oc3ccccc3C3CC(c4ccccc4)=NN32)s1 (centres undefined)	NF-kB neuron act 8.8, STAT3 act 133
O=c1c2c(-c3cccs3)csc2ncn1-n1cccc1	STAT3 act 136
CSc1ncccc1C(=O)Nc1nnc(C2CC2)s1	none
O=C1N/C(=N/N=C/c2ccccc2)SC1(c1ccccc1)c1ccccc1	none (no result: APP 5'UTR act)
Cc1ccc(C(=O)Nc2ccc3c(c2)OCCO3)o1	NF-kB neuron act 4
Cc1cc(-c2nc3cccnc3s2)ccc1NS(=O)(=O)c1cccs1	STAT1 act 145.6 (no result: STAT3 act, STAT3 inh)
CCCCCN(C(=O)NC(=O)Nc1ccccc1C)S(=O)(=O)c1ccccc1	none
COc1ccc(OCCCC(=O)NC(C)c2ccccc2)cc1 (centres undefined)	none
CCOC(=O)c1sc(N/N=C/c2cccc(C)c2)nc1C	STAT1 act 129.9
O=C(O)c1ccc2c(c1)C(=O)N(N1C(=O)c3ccccc3C1=O)C2=O	none
CC(C)Oc1ccc2ccccc2c1C=O	none
CS(=O)c1ccccc1-c1nc(-c2ccc(Cl)cc2)no1 (centres undefined)	STAT1 act 138.3
Cc1csc2nc(CSc3nc4ccccc4o3)c(Br)n12	STAT1 act 146
CCCn1c(C)cc(C(=O)Cn2nnc3ccccc3c2=O)c1C	NF-kB neuron act 4.7, APP 5'UTR act 159.3
COc1ccc(C2=Nn3c(nnc3-c3ccco3)SC2)cc1	NF-kB neuron act 4.82
Cc1ccc(N(CN2CCCC2=O)C(=O)c2ccc(OC(C)C)cc2)cc1	none
CN(C)/C=N/c1ncc(C(=O)c2ccccc2)s1	STAT1 act 129.0
O=[N+]([O-])c1cnn(-c2nc(-c3ccccc3)cc(C(F)(F)F)n2)c1	none
O=C(O)CCC(=O)Nc1nnc(C(F)(F)F)s1	none
O=C(Nc1ccccc1F)c1ccc([N+](=O)[O-])s1	NF-kB neuron act 3.5
Cc1ccc(S(=O)(=O)N(CC(=O)Nc2ccccc2C(=O)O)c2ccc(Cl)cc2)cc1	none
O=C(CCc1ccccc1)NC(=S)Nc1ccccc1Br	none
O=C(CNC(=O)c1ccccc1)OC1CCCCC1	STAT1 act 134.7
[O-]/[N+](=C/c1cccnc1)c1ccc(Br)cc1	none
COc1ccc(-n2ncc3c(NCc4cccs4)ncnc32)cc1	STAT1 act 150
CCOC(=O)CC(NC(=O)c1cccc2c1C(=O)N(Cc1cccnc1)C2)c1ccc(OC(C)C)cc1 (centres undefined)	none
Cc1cccc(C)c1NC(=S)/C(=C(\[O-])c1cccs1)[n+]1ccccc1	none
CCOC(=O)C1CN(S(=O)(=O)c2cccc(C(F)(F)F)c2)c2cc(CC(=O)OC)ccc2O1 (centres undefined)	none
CC1(C)CC(=O)C2=C(C1)OC1=C(C(=O)CC(C)(C)C1)C2c1ccc(O)cc1O	NF-kB neuron act 6.2
COCCCNC(=O)CC(C)c1ccccc1 (centres undefined)	none
CCN1CCN(c2ccc(NC(=O)c3cccc(F)c3)cc2Cl)CC1	STAT1 act 135.7
CSc1ccc(S(=O)(=O)Nc2ccc(OCC(=O)N3CCOCC3)cc2)cc1	none
CC1=CC(=O)c2ccccc2C1=O	none
CC(C)C(NC(=O)c1ccccc1)C(=O)N/N=C\c1ccco1 (centres undefined)	none
c1ccc2c(c1)[nH]c1c(N3CCSCC3)ncnc12	STAT1 inh 38
COc1ccc(NC(=O)C(Cl)=C(Cl)Cl)cn1	none
N#C/C(=C(/O)COC(=O)CSc1ccc(Cl)cc1)c1nc2ccccc2[nH]1	NF-kB neuron act 3.9
O=C(NCCc1cccs1)C1CC(c2ccc([N+](=O)[O-])cc2)=NO1 (centres undefined)	STAT1 act 144
O=C1CN(C(=O)COC(=O)/C=C/c2ccc(S(=O)(=O)N3CCOCC3)cc2)c2ccccc2N1	none
CCC(=O)N1c2ccccc2NC2=C(C(=O)CC(c3ccco3)C2)C1c1ccco1 (centres undefined)	none
Clc1ccc(CNc2ccccc2NCc2ccc(Cl)nc2)cn1	none
O=C(Nc1ncccn1)c1ccc([N+](=O)[O-])o1	none
COCCCN=Cc1c(C)[nH]n(-c2ccc(Br)cc2Br)c1=O	none
COc1ccc(N2CCN(C(=O)CSc3nc4[nH]ncc4c(=O)n3-c3ccc(Br)cc3)CC2)cc1	NF-kB neuron act 3.3

Screening data as filed in PubChem.
